Test results from ChEMBL document CHEMBL2390908, “Mapping the Vif-A3G interaction using peptide arrays: a basis for anti-HIV lead peptides” (Bioorg Med Chem, 2013).
Calls of active or inactive are those of the source. No cut-off for these calls is given here.

Legend:
[1] = system: Human immunodeficiency virus 1; assay: Binding affinity to full length N-terminal His6-tagged HIV1 HXB2 Vif expressed in Escherichia coli MC-1061 after overnight incubation by chemiluminescence assay
Procedure, shortened: (§1)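 Immobilized peptide arrays blocked 4 h in 3.5% milk in 50 mM Tris-HCl pH 8, 150 mM NaCl, 1% Tween 20, then probed overnight at 4 °C with purified His-tagged protein in that buffer (full-length Vif 2 μM final; Vif CTD 7 μM final). Detection used anti-Vif mAb, HRP goat anti-mouse and chemiluminescence. Two experiments, duplicate arrays per slide.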

[2] = system: Human immunodeficiency virus 1; assay: Binding affinity to N-terminal His6-tagged HIV1 HXB2 Vif CTD (141 to 192 amino acids) expressed in Escherichia coli MC-1061 after overnight incubation by chemiluminescence assay; procedure, shortened: as §1
H9 = assay: Cytotoxicity against human H9 cells at 50 to 100 uM after 2 hrs; assay type: cell-based; settings: h9, 2 h
293T = assay: Binding affinity to HIV1 Vif expressed in human 293T cells assessed as inhibition of A3G degradation at 100 uM after 24 hrs by Western blot analysis; assay type: cell-based; settings: Human immunodeficiency virus 1
Procedure, shortened: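 293T cells co-transfected by calcium phosphate with Myc/His6-tagged A3G and HVif vectors (empty pcDNA3.1 in place of Vif as control). Medium replaced 8 h post-transfection, peptides added at 100 μM for a further 24 h. Lysates immunoblotted with anti-Myc (A3G) and anti-Vif antibodies. A3G bands quantified densitometrically, with A3G intensity in the no-Vif control set to 100%.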

[3] = system: Human immunodeficiency virus 1; assay: Antiviral activity against HIV1 infected in human H9 cells assessed as inhibition of viral propagation at 50 to 100 uM incubated for 2 hrs prior to infection measured on day 7 to 9 by MAGI assay; assay type: functional, organism-based
Procedure, shortened: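 H9 cells, which express endogenous A3G, pretreated 2 h with peptides at 50 and 100 μM, then infected with wt HIV-1 HXBII at MOI 0.05. Media collected on days 5, 7 and 9 post-infection, and released-virus infectivity titered by MAGI assay.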

Substance | Activity [1] | Activity [2] | Activity (H9) | inhibition (293T) | inhibition [3]
H-MRFFHWFSKWRKLHR-OH | Active | Active |  |  | 
H-AGAKISIMTYSEFKH-OH | Active | inactive |  |  | 
H-TFLAEDPKVTLTIFV-OH | Active | Active |  |  | 
H-LDVIPFWKLDLDQDY-OH | Active | Active | Non-toxic | Active | inactive
H-NTVWLCYEVKTKGPS-OH | Active | Active |  |  | 
H-WVRGRHETYLCYEVE-OH | Active | Active | Non-toxic | Active | Active

The next lines start with results.

Activity [1] | Activity [2] | Substance | Activity (H9) | inhibition (293T) | inhibition [3]
Active | Active | H-DGPRATMKIMNYDEF-OH |  |  | 
Active | Active | H-QEMAKFISKNKHVSL-OH |  |  | 
Active | Active | H-YSQRELFEPWNNLPK-OH |  |  | 
Active | inactive | H-HQGCPFQPWDGLDEH-OH |  |  | 
